From ChEMBL document CHEMBL1914310, “Microbial transformations of diosgenin by the white-rot basidiomycete Coriolus versicolor” (2011)
Activity calls are given as the source filed them. The rule behind the calls is not given here.

Assays:
HEK293 = experiment: Inhibition of human NF-kappaB in HEK cells by luciferase reporter gene assay; type: cell-based
Method in brief: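 HEK293 cells with a chromosomally integrated luciferase reporter under an NF-κB response element. Pathway activation induced by human tumor necrosis factor. After incubation, treated cells were lysed in reporter lysis buffer. Luciferase light output was read on a luminometer.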

U-87MG ATCC = experiment: Cytotoxicity against human U87 cells after 48 hrs by XTT assay; type: functional, cell-based
Method in brief: (§1)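 U87 glioma cells kept in ATCC-recommended medium with 10% FBS at 37 °C, 5% CO2. Seeded at 1000 cells/well, exposed to compounds for 48 h. XTT added, then plates held another 4 h at 37 °C. Viability read colorimetrically per the kit protocol; inhibition taken at 100 μM.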

[1] = Cytotoxicity against human U87 cells assessed as growth inhibition at 100 uM after 48 hrs by XTT assay; type: functional, U-87MG ATCC; details: U-87 MG, read-out: GI; method in brief: as §1

SMILES | inhibition (HEK293) | Activity (U-87MG ATCC) | inhibition of growth at 100 µM [1]
C[C@@H]1CC[C@@]2(OC1)O[C@H]1C[C@H]3[C@@H]4[C@@H](O)C=C5C[C@@H](O)CC[C@]5(C)[C@H]4C[C@@H](O)[C@]3(C)[C@H]1[C@@H]2CO | inactive | inactive | 
C[C@@H]1CC[C@@]2(OC1)O[C@H]1C[C@H]3[C@@H]4CC=C5C[C@@H](O)CC[C@]5(C)[C@H]4CC[C@]3(C)[C@H]1[C@@H]2C | inactive |  | 
C[C@@H]1CC[C@@]2(OC1)O[C@H]1C[C@H]3[C@@H]4CCC5=CC(=O)CC[C@]5(C)[C@H]4CC[C@]3(C)[C@H]1[C@@H]2C | inactive | inactive | 
C[C@@H]1CC[C@@]2(OC1)O[C@H]1C[C@H]3[C@@H]4[C@@H](O)C=C5C[C@@H](O)CC[C@]5(C)[C@H]4C[C@@H](O)[C@]3(C)[C@H]1[C@@H]2C | inactive | inactive | 
C[C@@H]1CC[C@@]2(OC1)O[C@H]1C[C@H]3[C@H]4[C@H]([C@H](O)C[C@]3(C)[C@H]1[C@@H]2CO)[C@@]1(C)CC[C@H](O)CC1=C[C@@H]4O | inactive |  | 
C[C@@H]1CC[C@@]2(OC1)O[C@H]1C[C@H]3[C@@H]4[C@H](O)C=C5C[C@@H](O)CC[C@]5(C)[C@H]4C[C@@H](O)[C@]3(C)[C@H]1[C@@H]2CO | inactive |  | 
C[C@@H]1CC[C@@]2(OC1)O[C@H]1[C@H](O)[C@H]3[C@@H]4[C@H](O)C=C5C[C@@H](O)CC[C@]5(C)[C@H]4CC[C@]3(C)[C@H]1[C@@H]2CO | inactive | inactive | 
C[C@@H]1CC[C@@]2(OC1)O[C@H]1C[C@H]3[C@@H]4[C@@H](O)C=C5C[C@@H](O)CC[C@]5(C)[C@H]4CC[C@]3(C)[C@H]1[C@@H]2CO | inactive | inactive | 28.2%
CC(=O)O[C@H]1CC[C@@]2(C)C(=CC[C@H]3[C@@H]4C[C@@H]5O[C@]6(CC[C@@H](C)CO6)[C@@H](C)[C@@H]5[C@@]4(C)CC[C@@H]32)C1 | inactive | inactive | 
C[C@@H]1CC[C@@]2(OC1)O[C@H]1C[C@H]3[C@@H]4CC[C@H]5C[C@@H](O)CC[C@]5(C)[C@H]4CC[C@]3(C)[C@H]1[C@@H]2C | inactive |  | 
C[C@@H]1CC[C@@]2(OC1)O[C@H]1C[C@H]3[C@@H]4[C@@H](O)C=C5C[C@@H](O)CC[C@]5(C)[C@H]4CC[C@]3(C)[C@H]1[C@@H]2C | inactive | inactive | 
